Screens deposited in PubChem by The Scripps Research Institute Molecular Screening Center.
Rows were chosen to be rich in hits. Some 2.3% of all compounds tested hit in one or more screens of this group.
ADAM17 inh: inhibitors of human ADAM17 | recombinant ADAM17, EDANS/DABCYL FRET peptide cleavage | 0.83% of 370,000 active | inhibition, % at 6.95 µM | P78536;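 active means inhibition above the mean of compounds lying between control limits plus 3 SD, set per campaign, cut at about 8.5% in these data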
PLC-gamma1 inh: PLC-gamma1 (human) inhibition, primary screen; P19174; purified PLC-gamma1, fluorogenic substrate, fluorescence; inhibition, % at 12.2 µM; 0.84% of 370,000 active; AID 720700
Tb MetRS inh: blocks T. brucei methionyl-tRNA synthetase activity. purified T. brucei MetRS, ATP depletion, Kinase-Glo luminescence. inhibition, % at 11.9 µM. 0.4% of 360,000 active. AID 624268;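 active means inhibition above a per-plate cutoff of the control wells' mean inhibition plus 3 SD, cut at about 5.5% in these data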
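Material: T. brucei methionyl-tRNA synthetase, purified; reagent: substrates ATP, L-methionine and bulk Escherichia coli tRNA; dosing: 11.9 µM single point; timing: 15 min plus 2 h at 25 °C; detection: luminescence of leftover ATP; evaluation: % inhibition; control set: DMSO-only wells as low control; replicates: singlicate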
PLC-beta3 inh: PLC-beta3 (human) inhibition, primary screen | inhibition, % at 12.2 µM | 0.18% of 370,000 active | Q01970 | Purified PLC-beta3, fluorogenic substrate, fluorescence | AID 720704; in the data active means inhibition above about 11%
ADAM10 inh: ADAM10 inhibition, QFRET primary screen; recombinant ADAM10, EDANS/DABCYL FRET peptide cleavage, 3 h; inhibition, % at 7 µM; 0.62% of 370,000 active; AID 720582;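 active means inhibition above a per-campaign cutoff equal to the mean of compounds falling between control-based bounds plus 3 SD, cut at about 20% in these data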
Target sequence (O14672 214-748 limits assumed): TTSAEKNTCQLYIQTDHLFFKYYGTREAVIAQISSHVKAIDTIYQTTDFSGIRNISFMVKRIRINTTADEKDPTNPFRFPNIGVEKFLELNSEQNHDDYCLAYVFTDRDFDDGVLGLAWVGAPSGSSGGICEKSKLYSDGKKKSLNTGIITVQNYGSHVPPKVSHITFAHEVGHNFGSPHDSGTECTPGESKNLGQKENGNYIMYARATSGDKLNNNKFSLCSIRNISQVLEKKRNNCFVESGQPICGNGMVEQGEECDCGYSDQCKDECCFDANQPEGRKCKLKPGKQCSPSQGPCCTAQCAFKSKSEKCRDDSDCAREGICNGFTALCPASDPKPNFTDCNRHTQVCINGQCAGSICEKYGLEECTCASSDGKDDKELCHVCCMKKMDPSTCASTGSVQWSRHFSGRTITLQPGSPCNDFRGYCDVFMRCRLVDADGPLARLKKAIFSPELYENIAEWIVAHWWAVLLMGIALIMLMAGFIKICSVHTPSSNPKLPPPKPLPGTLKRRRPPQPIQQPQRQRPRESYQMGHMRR
ADAM10 ctr: inhibits human ADAM10 in ADAM17 exosite counter-screen; 47% of 2,900 active; shares compounds with ADAM17 inh; AID 743256; inhibition, % at 6.95 µM; recombinant ADAM10, EDANS/DABCYL FRET peptide cleavage, 3 h;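 active means mean inhibition over the triplicate runs exceeds the activity threshold set in the earlier primary screen, cut at about 20% in these data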
ADAM17 confirm: confirmation of inhibitors of human ADAM17 | 65% of 2,900 active | inhibition, % at 6.95 µM | recombinant ADAM17, EDANS/DABCYL QFRET peptide cleavage | shares compounds with ADAM17 inh;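 active means mean inhibition across replicates above the hit cutoff set in the primary screen, cut at about 8.5% in these data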
PLCg1 ctr: PLC-gamma1 inhibition, counter-screen for PLC-beta3 hits; shares compounds with PLC-gamma1 inh; purified PLC-gamma1, fluorogenic substrate, fluorescence; inhibition, % at 12.3 µM; 3.1% of 3,300 active; AID 743258
PLCb3 confirm: confirmation of human PLC-beta3 inhibitors; shares compounds with PLC-gamma1 inh; inhibition, % at 12.3 µM; 1% of 3,300 active; purified PLC-beta3, fluorogenic substrate fluorescence; in the data active means inhibition above about 11%
Large screens that a line does not name were inactive (follow-up assays come after a bar, where shown). Unless noted, no stated cut-off is given here; in the data, active means inhibition above about 9.5%; inactive means the rest.

COc1ccc([C@H]2CC(=O)C=C(/C=C/c3ccccc3)C2)cc1OC	ADAM17 inh 13, PLC-gamma1 inh 11, PLC-beta3 inh 16 | ADAM10 ctr inactive | ADAM17 confirm inactive | PLCg1 ctr inactive | PLCb3 confirm inactive
CC(=O)NC(c1cccc(F)c1)c1nc(/C=C/c2ccccc2)cs1 (stereo unspecified)	ADAM17 inh 11, PLC-gamma1 inh 10 | ADAM10 ctr inactive | ADAM17 confirm inactive | PLCg1 ctr inactive | PLCb3 confirm inactive
CC(C)Oc1ccc(CNC(=S)Nc2ccccc2)cc1Cl	none
CC(=O)Nc1ccc(-c2ccnc3c2CC(C)(C(=O)NC(C)C)O3)cc1 (stereo unspecified)	PLC-gamma1 inh 11.9 | PLCg1 ctr inactive | PLCb3 confirm inactive
COC(=O)C1=C(C)N(Cc2cccc(C(F)(F)F)c2)C(=NCC2CC2)NC1c1cccc(Cl)c1 (stereo unspecified)	none (no result: Tb MetRS inh)
CC12CCC(=O)N1C(C(=O)Nc1cc(S(=O)(=O)N3CCCCCC3)ccc1OCC(F)(F)F)CS2 (stereo unspecified)	PLC-gamma1 inh 11.3 | PLCg1 ctr inactive | PLCb3 confirm inactive
C=CCNC(=S)NNC(=O)c1ccc(C)c(Cl)c1	ADAM17 inh 12, PLC-gamma1 inh 13 | ADAM10 ctr inactive | ADAM17 confirm inactive | PLCg1 ctr inactive | PLCb3 confirm inactive
Cc1nonc1NC(=O)c1oc2ccc(F)cc2c1C	none
Cc1cccc(NC(=O)C2CCCN2C(=O)Oc2ccccc2)c1 (stereo unspecified)	none
Cc1ccc(SCC(=O)NCC2CCCO2)cc1 (stereo unspecified)	PLC-gamma1 inh 11 | PLCg1 ctr inactive | PLCb3 confirm inactive
O=C(Nc1ccc(S(=O)(=O)Nc2nccs2)cc1)c1c(F)c(F)c(F)c(F)c1F	none
Cc1ncc([N+](=O)[O-])n1CC(=O)N/N=C/c1ccccc1F	ADAM17 inh 9.9, PLC-beta3 inh 11 | ADAM10 ctr inactive | ADAM17 confirm inactive | PLCg1 ctr inactive | PLCb3 confirm inactive
CC1(C(=O)NS(=O)(=O)c2ccc(Br)cc2)CCN1C(=O)CCC1CCCC1 (stereo unspecified)	none
CCn1c(CN2CCOCC2)nnc1SCC(=O)Nc1cccc(C)c1	none
N#Cc1ccccc1CSc1ccccn1	ADAM17 inh 9.1, PLC-beta3 inh 11 | ADAM10 ctr inactive | ADAM17 confirm inactive | PLCg1 ctr inactive | PLCb3 confirm inactive
CC1CCC(NC(=O)CCN2C(=O)C3CC=CCC3C2=O)CC1 (stereo unspecified)	PLC-gamma1 inh 12 | PLCg1 ctr inactive | PLCb3 confirm inactive
COc1ccc(N2CCN(C(=O)CCCn3c(=O)[nH]c4cc(Cl)ccc4c3=O)CC2)cc1	PLC-gamma1 inh 10.7 | PLCg1 ctr inactive | PLCb3 confirm inactive
C[C@H](CO)N1C[C@H](C)[C@@H](CN(C)C(=O)Nc2ccc(C(F)(F)F)cc2)Oc2ccc(NC(=O)C3CC3)cc2C1=O	none
O=C(NC(Cc1ccccc1)C(=O)N1CCCCC1)c1ccccc1 (stereo unspecified)	ADAM17 inh 9.3, PLC-gamma1 inh 13 | ADAM10 ctr inactive | ADAM17 confirm inactive | PLCg1 ctr inactive | PLCb3 confirm inactive
COc1ccc(C(=O)N2CCN(S(=O)(=O)c3ccc(Br)cc3)CC2)cc1	none
Cc1[nH]c2ccccc2c1C(=O)CSC(=S)N1CCCCC1	ADAM17 inh 11, PLC-gamma1 inh 15 | ADAM10 ctr inactive | ADAM17 confirm inactive | PLCg1 ctr inactive | PLCb3 confirm inactive
Cc1cc(C)c(C(=O)C(C)OC(=O)c2ccccn2)cc1C (stereo unspecified)	none
Cc1c(C(=O)O)cccc1-c1ccc(C=O)o1	PLC-gamma1 inh 11 | PLCg1 ctr inactive | PLCb3 confirm inactive
CCOC(=O)c1cc(=O)cc(C(=O)OCC)o1	none
O=C(Cc1ccccc1Cl)NCCN1C(=O)C2C3C=CC(C3)C2C1=O (stereo unspecified)	PLC-gamma1 inh 9.9 (no result: Tb MetRS inh) | PLCg1 ctr inactive | PLCb3 confirm inactive
C=CCNc1nc(NCc2ccccc2)c(C#N)c2c1CN(C)CC2	none
CCOc1cc(CNCCO)c(Cl)cc1OCC(=O)NCCc1ccccc1	PLC-beta3 inh 12 | PLCg1 ctr inactive | PLCb3 confirm inactive
COc1ccc(C(C(=O)NC2CCCCC2)N(C(=O)Cc2c[nH]c3ccccc23)c2ccc(NC(C)=O)cc2)cc1OC (stereo unspecified)	none
O=C(CN1C(=O)c2ccccc2S1(=O)=O)N1CCN(Cc2ccc3c(c2)OCO3)CC1	PLC-gamma1 inh 9.7 | PLCg1 ctr inactive | PLCb3 confirm inactive
O=C(Nc1cccc(OC(F)(F)F)c1)C1Cc2c(-c3cccc(F)c3)ccnc2O1 (stereo unspecified)	ADAM17 inh 12, PLC-gamma1 inh 12 | ADAM10 ctr 35 | ADAM17 confirm 19 | PLCg1 ctr inactive | PLCb3 confirm inactive
O=C(N/N=C/c1ccc(N2CCCC2)c([N+](=O)[O-])c1)c1cccnc1	ADAM17 inh 9.0, PLC-gamma1 inh 18, PLC-beta3 inh 16 | ADAM10 ctr 21 | ADAM17 confirm 12 | PLCg1 ctr inactive | PLCb3 confirm inactive
COc1ccc(OC)c(NC(=O)CSc2nnc3ccc(-c4ccccn4)nn23)c1	none
CN(Cc1cccc(Cl)c1Cl)C(=O)CCNC(=O)c1ccco1	PLC-gamma1 inh 12 | PLCg1 ctr inactive | PLCb3 confirm inactive
CCOC(=O)CCCc1c[nH]c2ccccc12	none
COc1ccc(OC)c(NC(=O)CCC(=O)Nc2nnc(C(C)C)s2)c1	ADAM17 inh 12, PLC-gamma1 inh 12 | ADAM10 ctr inactive | ADAM17 confirm inactive | PLCg1 ctr inactive | PLCb3 confirm inactive
CS(=O)(=O)N1CCN(c2ccc(NC(=O)C(c3ccccc3)c3ccccc3)cc2)CC1	ADAM17 inh 13, PLC-gamma1 inh 9.6 | ADAM10 ctr inactive | ADAM17 confirm inactive | PLCg1 ctr inactive | PLCb3 confirm inactive
COc1cc(NS(=O)(=O)c2ccc(NC(=S)NC(=O)C3CCCC3)cc2)nc(OC)n1	none
CCOC(=O)N1CCN(CC(=O)Nc2ccc(C)cc2)CC1	none
O=C(NC(=S)Nc1ccc(Cc2ccncc2)cc1)c1ccccc1F	ADAM17 inh 12, PLC-gamma1 inh 15 | ADAM10 ctr inactive | ADAM17 confirm inactive | PLCg1 ctr inactive | PLCb3 confirm inactive
O=C(Nc1ccncc1)c1cccc(S(=O)(=O)N2CCCC2)c1	PLC-gamma1 inh 10 | PLCg1 ctr inactive | PLCb3 confirm inactive
Cc1cc(C)cc(NC(=O)c2cccn2-c2ncc(C(F)(F)F)cc2Cl)c1	ADAM17 inh 17, PLC-gamma1 inh 13 | ADAM10 ctr inactive | ADAM17 confirm inactive | PLCg1 ctr inactive | PLCb3 confirm inactive
CC(C)(C)S(=O)(=O)/C(C#N)=C/c1cccn1S(=O)(=O)c1ccccc1	ADAM17 inh 9.4, PLC-gamma1 inh 16 | ADAM10 ctr 24 | ADAM17 confirm 12 | PLCg1 ctr inactive | PLCb3 confirm inactive
OCCN(CCO)CC(O)COc1ccc(Br)cc1 (stereo unspecified)	none
CN(C(=O)COC(=O)COc1ccc(N(C)S(=O)(=O)c2ccc(Cl)cc2)cc1)c1ccccc1	ADAM17 inh 18, PLC-gamma1 inh 12 | ADAM10 ctr inactive | ADAM17 confirm inactive | PLCg1 ctr inactive | PLCb3 confirm inactive
